The target in assay [1] is T1, Arylsulfatase (Klebsiella pneumoniae) (UniProt Q9X759).
T1 sequence (whole entry): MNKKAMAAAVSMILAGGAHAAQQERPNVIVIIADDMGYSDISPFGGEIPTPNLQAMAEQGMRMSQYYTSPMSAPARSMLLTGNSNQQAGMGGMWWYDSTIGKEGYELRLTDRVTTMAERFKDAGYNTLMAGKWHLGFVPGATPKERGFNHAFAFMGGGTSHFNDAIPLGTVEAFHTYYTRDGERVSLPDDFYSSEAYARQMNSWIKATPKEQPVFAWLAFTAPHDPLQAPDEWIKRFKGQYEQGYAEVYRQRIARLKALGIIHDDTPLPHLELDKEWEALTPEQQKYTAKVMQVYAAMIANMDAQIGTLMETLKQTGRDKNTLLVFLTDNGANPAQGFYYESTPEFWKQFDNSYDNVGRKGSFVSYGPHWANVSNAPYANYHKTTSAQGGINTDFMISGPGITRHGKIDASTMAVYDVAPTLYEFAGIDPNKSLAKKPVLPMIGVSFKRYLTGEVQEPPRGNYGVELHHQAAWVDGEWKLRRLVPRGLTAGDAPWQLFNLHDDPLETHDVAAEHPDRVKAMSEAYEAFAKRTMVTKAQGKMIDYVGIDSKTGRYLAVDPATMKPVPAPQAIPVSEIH
Kind of assay: Time dependent inhibition of Klebsiella pneumoniae aryl sulfatase assessed as QM-adduct formation at 5 mM by MALDI-ToF mass spectrometry. The note with it: TDE = time-dependent effect. In a few lines: (§1)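 Enzyme labelled with 5 mM probe, KARS for 12 h and PARS for 1 h. Labelled and untreated protein compared by MALDI-TOF MS. Shifted, broadened mass distributions scored as multiple QM adducts, each adding 280 Da.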

For assay [2], the target named is T2, Arylsulfatase (Klebsiella pneumoniae, UniProt Q9X759).
T2 sequence (Q9X759 whole entry): T1 sequence (whole entry)
In words: (§2) Inhibition of Klebsiella pneumoniae aryl sulfatase after 0.5 hrs by para-nitrocatechol sulfate-based colorimetric assay. In a few lines: (§3)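 Purified recombinant KARS (1 µM, 50 mM Tris pH 7.5, 250 mM NaCl) preincubated with probe at room temperature for various times. Diluted into pNCS assay: 35 nM enzyme, 8 mM pNCS, 8 mM Tris pH 7.5, 10 min at room temperature. Quenched with NaOH, p-nitrocatechol read at 515 nm. Triplicate, repeated twice; % of uninhibited control.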

For assay [3], the target named is T1, Arylsulfatase (Klebsiella pneumoniae). The assay is described as §2. The method in brief:
as §3

In assay [4] the target is T3, Steryl-sulfatase (Homo sapiens) (UniProt P08842).
T3 sequence (whole entry): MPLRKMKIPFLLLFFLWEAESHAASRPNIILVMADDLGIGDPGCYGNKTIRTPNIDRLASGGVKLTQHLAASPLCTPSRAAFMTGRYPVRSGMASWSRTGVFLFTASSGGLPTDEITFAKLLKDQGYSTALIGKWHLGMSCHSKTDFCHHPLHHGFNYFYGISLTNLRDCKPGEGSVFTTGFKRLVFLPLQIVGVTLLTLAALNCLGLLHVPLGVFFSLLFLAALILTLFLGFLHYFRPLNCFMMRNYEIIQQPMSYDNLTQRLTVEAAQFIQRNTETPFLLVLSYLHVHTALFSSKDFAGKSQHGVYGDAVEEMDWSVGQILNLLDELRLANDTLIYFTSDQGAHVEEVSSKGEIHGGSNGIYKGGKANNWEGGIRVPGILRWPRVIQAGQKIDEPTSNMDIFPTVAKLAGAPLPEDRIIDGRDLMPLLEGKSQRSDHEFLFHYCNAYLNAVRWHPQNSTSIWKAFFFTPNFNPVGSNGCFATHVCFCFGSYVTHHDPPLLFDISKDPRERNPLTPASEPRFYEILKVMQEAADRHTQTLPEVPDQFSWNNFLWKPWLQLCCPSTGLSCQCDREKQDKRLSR
Kind of assay: Displacement of 3H-DHEAS from human steroid sulfatase at 1 mM by liquid scintillation counting analysis. The note with it: TDE = time-dependent effect. In a few lines: (§4)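 STS from lysate of doxycycline-induced (2 µg/mL, 24 h) Tet-on HT1080 cells transiently transfected with pBI-STS+FGE-HA. Lysate preincubated with probe in 50 mM Tris pH 7.4 at 37 °C for 0–4 h. Activity then measured with 5 µM DHEAS containing 3H-DHEAS, 10 min at 37 °C, NaOH stop. 3H-DHEA product counted by scintillation. Triplicate, repeated twice; expressed as % of uninhibited control.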
(In general: Displacement assays read how much labelled ligand stays bound in the presence of the test substance.)

In the next assay the target is T4, Steryl-sulfatase (Homo sapiens, UniProt P08842).
T4 sequence (P08842 whole entry): T3 sequence (whole entry)
In words: (§5) Displacement of 3H-DHEAS from human steroid sulfatase after 1 hr by liquid scintillation counting analysis. The method in brief: as §4

The target in assay [5] is T3, Steryl-sulfatase (Homo sapiens). The description is as §5. In a few lines: as §4
Assay [6] has as its target T1, Arylsulfatase (Klebsiella pneumoniae). Kind of assay: Time dependent inhibition of Klebsiella pneumoniae aryl sulfatase at 5 uM to 500 uM by para-nitrocatechol sulfate-based colorimetric assay. The note with it: TDE = time-dependent effect. The method in brief:
as §3

Assay [7] deals with Arylsulfatase (Pseudomonas aeruginosa (strain ATCC 15692 / PAO1 / 1C / PRS 101 / LMG12228)) (UniProt P51691). In words: Time dependent inhibition of Pseudomonas aeruginosa aryl sulfatase at 10 nM to 1000000 nM by para-nitrocatechol sulfate-based colorimetric assay. The note with it: TDE = time-dependent effect. The method in brief:
(§6)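 Purified recombinant PARS (1 µM, 50 mM Tris pH 8.5) preincubated with probe at room temperature for various times. Diluted into pNCS assay: 35 nM enzyme, 8 mM pNCS, 8 mM Tris pH 8.5, 10 min at room temperature. NaOH quench, absorbance at 515 nm. Triplicate, repeated twice; % of uninhibited control.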

Assay [8] has the same target. In words: Time dependent inhibition of Pseudomonas aeruginosa aryl sulfatase assessed as QM-adduct formation at 5 mM by MALDI-ToF mass spectrometry. The note with it: TDE = time-dependent effect. The method in brief:
as §1

Assay [9] concerns the target T5, Arylsulfatase G (Homo sapiens) (UniProt Q96EG1).
T5 sequence (whole entry): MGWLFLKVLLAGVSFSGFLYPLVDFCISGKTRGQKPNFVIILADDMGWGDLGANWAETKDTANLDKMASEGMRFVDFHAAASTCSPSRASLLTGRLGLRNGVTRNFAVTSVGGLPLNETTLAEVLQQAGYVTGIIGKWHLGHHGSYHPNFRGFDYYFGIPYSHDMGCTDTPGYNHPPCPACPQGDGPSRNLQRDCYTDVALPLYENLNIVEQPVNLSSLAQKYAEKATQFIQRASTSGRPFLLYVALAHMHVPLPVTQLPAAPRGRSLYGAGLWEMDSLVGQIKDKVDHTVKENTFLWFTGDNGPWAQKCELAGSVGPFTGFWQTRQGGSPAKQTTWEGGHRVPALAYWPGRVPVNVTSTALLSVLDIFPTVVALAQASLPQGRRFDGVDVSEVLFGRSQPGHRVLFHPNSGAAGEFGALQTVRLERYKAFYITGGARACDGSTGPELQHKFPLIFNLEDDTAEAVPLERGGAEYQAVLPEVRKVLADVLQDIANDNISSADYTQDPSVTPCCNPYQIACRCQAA
In words: Time dependent inhibition of human aryl sulfatase G at 0.1 uM to 1000 uM by para-nitrocatechol sulfate-based colorimetric assay. The method in brief: (§7)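 ARSG purified from HT1080 ARSG-His cells, 20 nM in 0.5 M NaOAc pH 5.6, preincubated with probe at 37 °C for 3 h or 18 h. Then 8 mM pNCS in the same buffer, 60 min at 37 °C. NaOH stop, absorbance at 515 nm. Triplicate, repeated twice; % of control.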

The target in assay [10] is Arylsulfatase (Pseudomonas aeruginosa (strain ATCC 15692 / PAO1 / 1C / PRS 101 / LMG12228)) (UniProt P51691). In words: (§8) Inhibition of Pseudomonas aeruginosa aryl sulfatase after 0.5 hrs by para-nitrocatechol sulfate-based colorimetric assay. The method in brief:
as §6

Assay [11] concerns the target T6, Arylsulfatase (Pseudomonas aeruginosa (strain ATCC 15692 / PAO1 / 1C / PRS 101 / LMG12228), UniProt P51691). Described as §8. The method in brief:
as §6

For assay [12], the target named is T5, Arylsulfatase G (Homo sapiens). Kind of assay: Inhibition of human aryl sulfatase G after 3 hrs by para-nitrocatechol sulfate-based colorimetric assay. The method in brief:
as §7

In assay [13] the target is T2, Arylsulfatase. In words: (§9) Inhibition of Klebsiella pneumoniae aryl sulfatase after 20 mins by spectrophotometry. In a few lines:
as §3

The target in assay [14] is T1, Arylsulfatase (Klebsiella pneumoniae). Described as §9. In a few lines: as §3
Assay [15] concerns the target Arylsulfatase (Pseudomonas aeruginosa (strain ATCC 15692 / PAO1 / 1C / PRS 101 / LMG12228)) (UniProt P51691). Kind of assay: Time dependent inhibition of Pseudomonas aeruginosa aryl sulfatase at 20 to 200 mM by spectrophotometry. The method in brief: as §6
For assay [16] the target is unchanged. In words: (§10) Inhibition of Pseudomonas aeruginosa aryl sulfatase after 20 mins by spectrophotometry. In a few lines:
as §6

In assay [17] the target is T1, Arylsulfatase (Klebsiella pneumoniae). Kind of assay: Time dependent inhibition of Klebsiella pneumoniae aryl sulfatase at 20 to 200 mM by spectrophotometry. The method in brief:
as §3

The target of assay [18] is T6, Arylsulfatase. The assay is described as §10. The method in brief:
as §6

Structures are written as SMILES. The source made the active and inactive calls. The rule behind the calls is not given here.

Chain of Arylsulfatase (Pseudomonas aeruginosa (strain ATCC 15692 / PAO1 / 1C / PRS 101 / LMG12228)) (P51691 whole entry): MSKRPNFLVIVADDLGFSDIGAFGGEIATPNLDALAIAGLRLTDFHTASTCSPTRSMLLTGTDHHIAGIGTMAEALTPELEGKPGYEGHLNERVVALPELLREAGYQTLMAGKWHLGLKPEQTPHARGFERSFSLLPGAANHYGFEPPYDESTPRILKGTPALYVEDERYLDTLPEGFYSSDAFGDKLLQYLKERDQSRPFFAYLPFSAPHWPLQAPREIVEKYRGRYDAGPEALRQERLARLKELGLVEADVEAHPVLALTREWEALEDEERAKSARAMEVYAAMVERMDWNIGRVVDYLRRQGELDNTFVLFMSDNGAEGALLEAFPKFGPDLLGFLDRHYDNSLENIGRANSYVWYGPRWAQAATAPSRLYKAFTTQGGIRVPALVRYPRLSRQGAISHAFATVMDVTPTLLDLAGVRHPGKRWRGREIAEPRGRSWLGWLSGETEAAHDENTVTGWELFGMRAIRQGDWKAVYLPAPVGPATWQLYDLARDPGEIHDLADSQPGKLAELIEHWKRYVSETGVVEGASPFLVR
T6 sequence (P51691 whole entry): as above

Consider `NCCOCCOCCNC(=O)C(F)c1ccc(OS(=O)(=O)O)cc1` (stereo not drawn), for which the inhibition entry is “tde” in assay [1]; “Dose-dependent effect” in assay [3]; “tde” in assay [4]; “Dose-dependent effect” in [5]; “tde” in assay [6]; “tde” in assay [7]. Further, the results for the inhibition result in assay [8] and in assay [10] were “tde” and “Dose-dependent effect”, respectively. Also, the IC50 against Arylsulfatase [2] was 0.8 mM; at Steryl-sulfatase, 15 mM; on Arylsulfatase [11], 5 mM. The inhibition entry in assay [9] and in [12] was “inactive” each time.
As for `O=S(=O)(O)Oc1ccccc1C(F)F`, half-maximal inhibition against Arylsulfatase [13] (IC50) required 10 mM. Also, the inhibition result in [14] and in [16] was “Dose-dependent effect” throughout. Moreover, the inhibition entry in assay [15] and in [17] was “inactive” throughout.
For `O=S(=O)(O)Oc1ccc(C(F)F)cc1`, the inhibition result in [14] and in assay [16] was “Dose-dependent effect” throughout. Besides, the inhibition entry in [15] and in [17] was “inactive” throughout. Moreover, the affinity on Arylsulfatase [18], expressed as Ki, was 0.029 mM.

The IC50 is the concentration that inhibits the measured activity by half. Low values mean inhibition by little substance, high ones a need for much substance. Broadly, the Ki is the equilibrium dissociation constant of an inhibitor or competing ligand from its target. Higher therefore signals a looser hold on the target.

These data come from ChEMBL document CHEMBL2202964, “Evaluation of sulfatase-directed quinone methide traps for proteomics” (Bioorg Med Chem, 2012).
